Measurements reported in ChEMBL document CHEMBL4831519, “Discovery of the first-in-class dual PPARδ/γ partial agonist for the treatment of metabolic syndrome” (Eur J Med Chem, 2021).
pEC50: −log10 of the molar value. The source made the active and inactive calls. The calls are words filed in the database; no cut-off is given here.

Experiments:
[1] = biological target: T1, Peroxisome proliferator-activated receptor alpha (Homo sapiens, UniProt Q07869); assay: Agonist activity at human PPARalpha transfected in human HepG2 cells incubated for 18 hrs by Renilla/Firefly dual-luciferase reporter assay; format: cell-based
T1 sequence (Q07869 whole entry): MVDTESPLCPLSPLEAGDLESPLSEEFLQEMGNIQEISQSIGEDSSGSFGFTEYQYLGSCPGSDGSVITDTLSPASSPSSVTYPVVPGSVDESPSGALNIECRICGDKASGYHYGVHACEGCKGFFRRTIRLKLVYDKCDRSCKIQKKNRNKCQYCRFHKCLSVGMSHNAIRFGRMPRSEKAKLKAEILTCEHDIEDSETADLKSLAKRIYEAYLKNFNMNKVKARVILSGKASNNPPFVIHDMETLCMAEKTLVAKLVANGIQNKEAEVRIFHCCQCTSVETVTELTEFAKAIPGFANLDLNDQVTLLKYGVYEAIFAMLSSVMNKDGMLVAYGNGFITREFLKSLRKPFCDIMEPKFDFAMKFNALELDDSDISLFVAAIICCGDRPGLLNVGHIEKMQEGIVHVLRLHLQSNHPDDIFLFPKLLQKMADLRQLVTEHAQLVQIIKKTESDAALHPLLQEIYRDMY

[2] = biological target: T2, Peroxisome proliferator-activated receptor gamma (Homo sapiens, UniProt P37231); assay: Agonist activity at human PPARgamma transfected in human HEK293 cells incubated for 18 hrs by Renilla/Firefly dual-luciferase reporter assay; format: cell-based
T2 sequence (P37231 whole entry): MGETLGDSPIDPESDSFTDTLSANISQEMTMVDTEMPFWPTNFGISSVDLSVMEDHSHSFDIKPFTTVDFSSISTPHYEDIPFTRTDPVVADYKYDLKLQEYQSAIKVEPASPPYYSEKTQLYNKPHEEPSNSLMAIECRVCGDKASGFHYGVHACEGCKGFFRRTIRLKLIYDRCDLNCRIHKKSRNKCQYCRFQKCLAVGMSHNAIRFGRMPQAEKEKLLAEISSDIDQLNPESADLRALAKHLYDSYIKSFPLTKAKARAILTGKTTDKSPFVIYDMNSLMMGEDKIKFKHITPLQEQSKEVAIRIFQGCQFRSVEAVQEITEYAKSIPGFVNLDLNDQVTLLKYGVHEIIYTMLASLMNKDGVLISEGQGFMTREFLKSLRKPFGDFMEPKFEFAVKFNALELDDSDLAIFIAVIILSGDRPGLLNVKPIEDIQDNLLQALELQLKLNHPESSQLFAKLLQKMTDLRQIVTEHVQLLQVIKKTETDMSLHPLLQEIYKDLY

[3] = biological target: T3, Peroxisome proliferator-activated receptor delta (Homo sapiens, UniProt Q03181); assay: Agonist activity at human PPARdelta transfected in human HEK293 cells incubated for 18 hrs by Renilla/Firefly dual-luciferase reporter assay; format: cell-based
T3 sequence (Q03181 whole entry): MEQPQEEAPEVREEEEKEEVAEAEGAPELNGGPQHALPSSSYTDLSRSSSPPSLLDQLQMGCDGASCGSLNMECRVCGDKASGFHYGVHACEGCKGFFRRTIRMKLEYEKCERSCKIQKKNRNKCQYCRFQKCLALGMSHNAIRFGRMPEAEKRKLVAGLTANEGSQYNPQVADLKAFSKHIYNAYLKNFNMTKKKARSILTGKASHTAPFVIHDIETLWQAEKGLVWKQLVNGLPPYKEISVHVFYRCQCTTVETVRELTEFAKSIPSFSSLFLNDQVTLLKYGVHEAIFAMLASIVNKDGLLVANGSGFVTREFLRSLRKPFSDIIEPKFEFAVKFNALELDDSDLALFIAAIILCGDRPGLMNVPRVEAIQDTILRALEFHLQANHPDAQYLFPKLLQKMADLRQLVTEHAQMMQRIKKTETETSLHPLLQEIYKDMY

[4] = Half-life in Sprague-Dawley rat at 3 mg/kg, po measured for 24 hrs by LC-MS/MS analysis; format: ADME, organism-based; details: in vivo
In short: (§1)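 Male SD rats (eight weeks old at purchase) dosed orally at 3 mg/kg. Plasma profile followed over 0–24 h to derive AUC0–24h, Cmax, CL and T1/2. Values are mean SD of four rats.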

[5] = Toxicity in ob/ob mouse assessed as weight gain at 20 mg/kg, po administered once daily for 30 days and measured every 5 days; format: organism-based; details: in vivo, 720 h, time 30 day
In short: (§2)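 Food and water intake measured daily and body weight every 5 days. n = 6, mean SD; Student's t-test vs vehicle, with one-way ANOVA/Tukey.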

[6] = AUC (0 to 24 hrs) in Sprague-Dawley rat at 3 mg/kg, po measured after 24 hrs by LC-MS/MS analysis; format: ADME, organism-based; parameters: route oral, time 24 hrs, dose 3 mg/kg; details: in vivo; in short: as §1
[7] = Clearance in Sprague-Dawley rat at 3 mg/kg, po measured for 24 hrs by LC-MS/MS analysis; format: ADME, organism-based; details: in vivo; in short: as §1
[8] = Cmax in Sprague-Dawley rat at 3 mg/kg, po measured for 24 hrs by LC-MS/MS analysis; format: ADME, organism-based; parameters: route oral, dose 3 mg/kg, time 24 hrs; details: in vivo; in short: as §1
Mus musculus [9] = organism: Mus musculus; details: dose 10.0 mg/kg, time 30.0 day
[10] = Induction of hepatic steatosis in ob/ob mouse at 10 mg/kg, po administered once daily for 30 days by hematoxylin-eosin staining based histopathological analysis; format: organism-based; details: in vivo, 720 h, time 30 day
In short: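 Liver sections were stained with hematoxylin-eosin and viewed at 400× for steatosis and ballooning, with normal controls included.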

Mus musculus [11] = organism: Mus musculus; details: dose 10.0 mg/kg, time 30.0 day; remark: listed apart in the source
Mus musculus [12] = organism: Mus musculus; details: dose 10.0 mg/kg, time 30.0 day; remark: listed apart in the source
[13] = Toxicity in ob/ob mouse assessed as weight gain at 10 mg/kg, po administered once daily for 30 days and measured every 5 days; format: organism-based; details: in vivo, 720 h, time 30 day; in short: as §2
Mus musculus [14] = organism: Mus musculus; details: dose 10.0 mg/kg, time 30.0 day; remark: listed apart in the source
Mus musculus [15] = organism: Mus musculus; details: dose 10.0 mg/kg, time 30.0 day; remark: listed apart in the source
Mus musculus [16] = organism: Mus musculus; details: dose 10.0 mg/kg, time 30.0 day; remark: listed apart in the source

SMILES: CCCOc1ccc2c(c1)O/C(=C\c1cc(C)c(OCC(=O)O)c(C)c1)C2=O
- pEC50 [1]: < 5.00

SMILES: CCCOc1ccc2c(c1)O/C(=C\c1cc(C)c(OC(C)(C)C(=O)O)c(C)c1)C2=O
- pEC50 [1]: 5.16

SMILES: CSc1ccc(C(=O)/C=C/c2cc(C)c(OC(C)(C)C(=O)O)c(C)c2)cc1 [ELAFIBRANOR]
- pEC50 [1]: 6.43
- pEC50 [2]: 5.40

SMILES: CCOc1ccc2c(c1)O/C(=C\c1cc(C)c(OCC(=O)O)c(C)c1)C2=O
- pEC50 [1]: < 5.00

SMILES: COc1ccc2c(c1)O/C(=C\c1cc(C)c(OCC(=O)O)c(C)c1)C2=O
- pEC50 [3]: 5.49
- pEC50 [1]: < 5.00

SMILES: Cc1cc(/C=C2\Oc3cc(OCC4CC4)ccc3C2=O)cc(C)c1OCC(=O)O
- pEC50 [1]: < 5.00

SMILES: Cc1cc(/C=C2\Oc3cc(OCCC(C)C)ccc3C2=O)cc(C)c1OC(C)(C)C(=O)O
- pEC50 [1]: 5.11

SMILES: Cc1cc(/C=C2\Oc3cc(OCC4CC4)ccc3C2=O)cc(C)c1OC(C)(C)C(=O)O
- half-life [4]: 231 min
- Activity [5]: Non-Toxic
- AUC(0-t) at 24 h [6]: 51100 ng·h/mL
- CL/F [7]: 0.351 mL/min/kg
- Cmax [8]: 8670 ng/mL

SMILES: CCOc1ccc2c(c1)O/C(=C\c1cc(C)c(OC(C)(C)C(=O)O)c(C)c1)C2=O
- pEC50 [1]: 5.33

SMILES: Cc1cc(/C=C2\Oc3cc(OCC(C)C)ccc3C2=O)cc(C)c1OCC(=O)O
- pEC50 [1]: < 5.00

SMILES: CN(CCOc1ccc(CC2SC(=O)NC2=O)cc1)c1ccccn1 (stereo not given) [ROSIGLITAZONE]
- inhibition (Mus musculus [9]): inactive
- Activity [10]: Toxic
- inhibition (Mus musculus [11]): inactive
- inhibition (Mus musculus [12]): inactive
- Activity [13]: Toxic
- inhibition (Mus musculus [14]): inactive
- inhibition (Mus musculus [15]): inactive
- inhibition (Mus musculus [16]): inactive

SMILES: COc1ccc2c(c1)O/C(=C\c1cc(C)c(OC(C)(C)C(=O)O)c(C)c1)C2=O
- pEC50 [1]: 5.43
